SENP6 inh: SENP6 protease inhibitors, primary screen, biochemical, luminescence, uHTS; inhibition, % at 10 µM; Sentrin-specific protease 6 (Homo sapiens), Q9GZR1; Recombinant SENP6 catalytic domain, aminoluciferin luminescence; AID 2599, 2010; 1.8% of 330,000 active;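 active = inhibition above about 50% at the single tested dose, limit read from the data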;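 also: plate controls were DMSO wells with enzyme for no effect and DMSO wells lacking enzyme for full effect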
Apaf1 inhib: inhibitors of human Apaf-1 apoptosome, primary screen, biochemical, DEVD-Rh110 fluorescence, uHTS; reconstituted apoptosome caspase-3 activity; Apoptotic protease-activating factor 1 (Homo sapiens), O14727; inhibition, % at 20 µM; 0.71% of 330,000 active; active = inhibition of at least 40% at 20 µM;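 also: plate controls were DMSO wells for no effect and DEVD-CHO caspase inhibitor wells for full effect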
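Medium: Hepes buffer, pH 7.5 / System: biochemical Apaf-1 apoptosome reconstitution / Measured by: Rh110 fluorescence, excitation 480 nm, emission 540 nm / Times: compound with Apaf-1, dATP, procaspase-3 30 min, then 50 min reaction, room temperature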
SENP8 block-1: SENP8 protease inhibitors, primary screen, biochemical, luminescence; Sentrin-specific protease 8 (Homo sapiens), Q96LD8; purified SENP8, Z-RLRGG-aminoluciferin cleavage; inhibition, % at 10 µM; 1.2% of 330,000 active; AID 2540, 2010; in the data active = inhibition above about 50%
Target sequence (Q96LD8 whole entry, looked up): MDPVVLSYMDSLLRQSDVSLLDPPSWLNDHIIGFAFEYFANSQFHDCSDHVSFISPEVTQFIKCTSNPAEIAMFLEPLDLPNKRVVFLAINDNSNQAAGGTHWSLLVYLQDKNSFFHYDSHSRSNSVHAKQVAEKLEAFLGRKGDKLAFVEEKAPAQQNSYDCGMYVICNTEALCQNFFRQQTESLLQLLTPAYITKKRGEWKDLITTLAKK
SENP7 block: SENP7 protease inhibitors, primary screen, biochemical, luminescence, uHTS | Sentrin-specific protease 7 (Homo sapiens), Q9BQF6 | recombinant SENP7, Z-RLRGG-aminoluciferin luminescence, 40 min | inhibition, % at 5 µM | 1.5% of 330,000 active;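 active = inhibition above about 50% at the single test dose, limit read from the data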;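 also: plate controls were DMSO with enzyme for no effect and no enzyme buffer wells for full effect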
Target sequence (Q9BQF6 706-1050 limits assumed): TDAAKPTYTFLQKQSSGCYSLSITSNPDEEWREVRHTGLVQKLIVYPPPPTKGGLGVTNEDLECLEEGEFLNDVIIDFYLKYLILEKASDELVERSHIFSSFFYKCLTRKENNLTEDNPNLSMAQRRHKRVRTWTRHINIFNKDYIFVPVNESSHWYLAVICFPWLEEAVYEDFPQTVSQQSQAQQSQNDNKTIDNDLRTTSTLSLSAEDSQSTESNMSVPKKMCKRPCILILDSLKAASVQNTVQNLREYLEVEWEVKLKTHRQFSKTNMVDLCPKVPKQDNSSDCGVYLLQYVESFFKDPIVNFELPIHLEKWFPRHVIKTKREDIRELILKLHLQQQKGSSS
SENP8 block-2: human SENP8 protease inhibitors, primary screen, biochemical, fluorescence, Nedd8 protein substrate, uHTS; recombinant SENP8; Sentrin-specific protease 8 (Homo sapiens), Q96LD8; inhibition, % at 20 µM; 0.64% of 360,000 active; in the data active = inhibition mostly above about 40%, no sharp cut-off; inactive = mostly below about 27%
UBC13 polyUb: UBC13 polyubiquitin chain formation inhibitors, primary screen, biochemical, TR-FRET, uHTS | 0.47% of 330,000 active | inhibition, % at 20 µM | Ubiquitin-conjugating enzyme E2 N (Homo sapiens), P61088; in the data active = inhibition above about 45%, passing the limit was not always enough
SENP8 conf: SENP8 protease inhibitors, retest, confirmation, biochemical, luminescence, single concentration | shares compounds with SENP7 block | Recombinant SENP8, Z-RLRGG-aminoluciferin luminescence, 60 min | inhibition, % at 12.5 µM | 40% of 6,200 active | AID 488912, 2010;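 active = mean inhibition across replicates above about 50%, limit read from the data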
SENP6 confirm: SENP6 protease inhibitors, confirmation, biochemical, luminescence, single concentration; 58% of 6,200 active; recombinant SENP6, Z-RLRGG-aminoluciferin luminescence; shares compounds with SENP7 block; inhibition, % at 12.5 µM
SENP7 confirm: SENP7 protease inhibitors, retest, confirmation, biochemical, luminescence, single concentration; inhibition, % at 12.5 µM; shares compounds with SENP7 block; AID 488917, 2010; 69% of 6,200 active; recombinant SENP7, Z-RLRGG-aminoluciferin luminescence, 40 min
Casp3 SENP sel: caspase-3 protease inhibitors, confirmation, selectivity assay for SENP inhibitor project, biochemical, single concentration. shares compounds with SENP7 block. purified caspase-3, Z-DEVD-aminoluciferin luminescence, 60 min. inhibition, % at 12.5 µM. 60% of 6,200 active. AID 488918, 2010;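 active = mean inhibition above about 50%, limit read from the data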;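 also: plate controls were enzyme with DMSO for no effect and wells without caspase-3 for full effect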
SENP luc ctr: luminescence interference (SENP counter-screen); inhibition, % at 12.5 µM; 39% of 6,200 active; Pre-incubated SENP8/Z-RLRGG-aminoluciferin, luciferase luminescence interference; shares compounds with SENP7 block;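 active = mean inhibition above about 50% when retested at one dose, limit read from the data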;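 also: plate controls were DMSO wells with completed reaction for no effect and substrate without enzyme for full effect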
Active calls of the source: *; i = inactive; nt = not tested or not shown. Sampled rows, rich in hits. Any-hit rate of the full collection: about 3%.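 The calls were made as follows, unless noted: active = mean inhibition above about 50% in the one-dose retest (limit read from the data); inactive = the rest.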

SMILES | SENP6 inh | Apaf1 inhib | SENP8 block-1 | SENP7 block | SENP8 block-2 | UBC13 polyUb | SENP8 conf | SENP6 confirm | SENP7 confirm | Casp3 SENP sel | SENP luc ctr
Cc1ccc(/C=C/c2nnc(-c3cccs3)o2)cc1 | 91* | -1 | 86* | 0 | -304 | 5 | -5 | 43 | 67* | 43 | 23
COc1cccc(NC(=O)N2CCCC(C(=O)NC3CCCCC3C)C2)c1 (centres undefined) | -11 | -1 | 1 | -2 | 0 | 2 | nt | nt | nt | nt | nt
CN(C(=O)c1ccc(NC(=O)Cc2ccc(NC(=O)C3CCCN(C(=O)c4ccccc4)C3)cc2)cc1)C1CCCC1 (centres undefined) | nt | nt | nt | nt | 7 | nt | nt | nt | nt | nt | nt
CN(C)c1ccc(/C=c2\sc3n(c2=O)CCCN=3)cc1 | 87* | 8 | 74* | 68* | -14 | -42 | 87* | 84* | 95* | 85* | 76*
C[C@H]1CN([C@@H](C)CO)C(=O)CCCn2nncc2CO[C@@H]1CN(C)Cc1ccc(Cl)c(Cl)c1 | nt | nt | nt | nt | 3 | nt | nt | nt | nt | nt | nt
CN(C)c1cc(Nc2ccc(O)cc2)c([N+](=O)[O-])c2nonc12 | -5 | 23 | -7 | -1 | 39 | -32 | nt | nt | nt | nt | nt
CCc1ccc(NC(=O)Nc2cccc(OC)c2)cc1 | 2 | -4 | 53* | 56* | 10 | 6 | 21 | 51* | 82* | 48 | 59*
CSC1=NSC2=NC(=O)/C(=C\c3ccc(OC(=O)c4ccco4)cc3)C(=N)N12 | 89* | 16 | 91* | 37 | 15 | -8 | 90* | 90* | 96* | 90* | 4
O=C(Nc1nc2ccccc2[nH]1)c1ccc(OC(F)F)cc1 | 95* | 10 | 89* | 96* | 3 | 7 | 81* | 93* | 101* | 95* | 62*
COc1ccc(-n2ncc3c(SCC(=O)N4CCN(c5ccccc5OC)CC4)ncnc32)cc1 | 32 | 20 | 69* | 12 | 11 | 22 | 6 | 14 | 7 | 31 | 1
c1ccc2c3c(cc(N4CCOCC4)c2c1)OC1(N2CCOCC2)CCCCC1O3 (centres undefined) | 80* | 28 | 38 | 45 | -290 | -27 | 11 | 18 | 11 | 4 | 3
c1ccc(-c2cn3c4c(sc3n2)CCCC4)cc1 | 97* | 13 | 96* | -6 | 15 | -5 | 90* | 95* | 103* | 95* | 29
C/C(=N\NC(=O)c1n[nH]c2c1CCC2)c1cccs1 | 87* | 9 | 82* | 87* | 27 | -6 | 13 | 5 | -8 | 10 | 1
Clc1cccc(Cl)c1/C=C/c1nc2ccccc2[nH]1 | 82* | -5 | 89* | 93* | -280 | 3 | 94* | 96* | 101* | 87* | 76*
Cc1c(N=C2N=C(NC(=O)NC(C)(C)C)c3ccccc32)c(=O)n(-c2ccccc2)n1C | -11 | 16 | -6 | -1 | 9 | -21 | nt | nt | nt | nt | nt
CC(C)C[C@@H](CO)N1CCN(Cc2cccnc2)CCC1=O | -2 | -9 | 0 | -3 | 6 | -1 | nt | nt | nt | nt | nt
Fc1cccc2sc(Nc3nc4cc5c(cc4s3)OCO5)nc12 | 7 | 2 | -8 | 53* | -449 | -19 | -6 | -10 | 2 | 5 | -5
COc1cccc(/C=N/NC(=O)Cn2nc([N+](=O)[O-])cc2C)c1 | -6 | 5 | -1 | -9 | 29 | -3 | nt | nt | nt | nt | nt
COc1ccc(CNC(=O)C2Cc3cc(S(=O)(=O)N4CCCC4)ccc3N2C(C)=O)c(OC)c1 (centres undefined) | -2 | 3 | -1 | -3 | 10 | -2 | nt | nt | nt | nt | nt
COc1ccc(C(=O)CNc2ccccc2Br)cc1 | 58* | 4 | 47 | 9 | 21 | 2 | 19 | 64* | 61* | 36 | 6
COc1ccc(CCNC(=O)C(=O)NCC2OCCN2S(=O)(=O)c2ccc(Cl)cc2)cc1OC (centres undefined) | -16 | -1 | 5 | 6 | 0 | 1 | nt | nt | nt | nt | nt
C=CCn1c(NC(=O)c2ccc(Br)o2)c(S(=O)(=O)c2ccccc2)c2nc3ccccc3nc21 | 73* | 63* | 42 | 2 | -276 | -32 | 13 | 32 | 20 | 6 | 4
Cc1ccccc1NC(=O)Cc1nc(COC(=O)c2nccnc2N)cs1 | nt | nt | nt | nt | i | nt | nt | nt | nt | nt | nt
Cc1ccc(O)c(CNc2cnc3ccccc3c2)c1 | -8 | 7 | -16 | -5 | -332 | 17 | nt | nt | nt | nt | nt
CCCCCC1C(=O)N2C=C(c3ccccc3)c3ccccc3N2C1=O (centres undefined) | nt | nt | nt | nt | -25 | nt | nt | nt | nt | nt | nt
SMILES | SENP6 inh | Apaf1 inhib | SENP8 block-1 | SENP7 block | SENP8 block-2 | UBC13 polyUb | SENP8 conf | SENP6 confirm | SENP7 confirm | Casp3 SENP sel | SENP luc ctr
COc1cccc2cc(-c3cn4ccc(C)cc4n3)c(=O)oc12 | 46 | -17 | 23 | 50* | -69 | 1 | 0 | 4 | 13 | 12 | 4
CC(=O)c1csc(Nc2ccccc2Cl)n1 | 42 | -13 | 14 | 54* | 13 | -6 | 14 | 15 | 70* | 63* | 48
COc1ccc(OC)c(NC(=O)COC(=O)c2n[nH]c3ccccc23)c1 | 4 | -4 | 4 | 0 | 5 | 18 | nt | nt | nt | nt | nt
CC(=O)c1sc(NC(=O)c2cc(=O)c3ccccc3o2)nc1C | 82* | 2 | 67* | 64* | 15 | -12 | 79* | 82* | 96* | 90* | 48
CCCc1ccc(C(=O)O/N=C(\N)c2ccccn2)cc1 | 100* | -4 | 97* | 100* | 19 | 2 | 97* | 100* | 102* | 98* | 78*
Oc1c(N=Nc2ccccc2)sc2ccccc12 | 98* | 0 | 95* | 99* | 1 | -204 | 75* | 98* | 103* | 96* | 10
COc1ccc(-c2nnc(SCc3ccccc3F)o2)cc1 | 69* | 4 | 53* | 67* | 15 | -1 | 68* | 70* | 89* | 49 | 51*
